Screens from PubChem BioAssay.
Myeloid diff MLP – compounds promoting myeloid differentiation. ER-HoxA9 myeloid progenitors, lysozyme-GFP differentiation, flow cytometry. calls only at 10 µM. hit rate 1% among 360,000;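 active means normalized GFP-positive differentiation at or above the plate's own cutoff, the solvent-only control mean plus 3 SD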;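 further: cells exposed to compound for four days before flow analysis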
HNF4A DNA FP – change in binding of human HNF4 alpha to DNA | P41235 | hit rate 0.3% among 360,000 | HNF4a-FITC DNA binding, fluorescence polarization, 1 h | activity change, % at 10 µM; in the data active means activity change above about 30%, passing the limit was not always enough
Target sequence (P41235 whole entry, looked up): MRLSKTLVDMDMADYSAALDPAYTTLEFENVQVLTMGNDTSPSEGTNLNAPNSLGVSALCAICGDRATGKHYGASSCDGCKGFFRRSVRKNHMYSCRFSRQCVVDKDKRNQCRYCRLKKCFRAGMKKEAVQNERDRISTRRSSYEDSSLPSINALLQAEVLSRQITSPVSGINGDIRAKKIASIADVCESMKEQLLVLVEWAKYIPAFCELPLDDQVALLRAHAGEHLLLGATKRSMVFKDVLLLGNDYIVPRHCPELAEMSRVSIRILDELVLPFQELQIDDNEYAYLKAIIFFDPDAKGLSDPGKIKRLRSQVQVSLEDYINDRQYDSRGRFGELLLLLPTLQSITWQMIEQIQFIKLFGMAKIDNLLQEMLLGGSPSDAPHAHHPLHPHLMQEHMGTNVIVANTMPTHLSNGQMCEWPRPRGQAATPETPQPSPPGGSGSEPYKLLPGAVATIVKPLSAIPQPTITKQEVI
CSN inh – blocks human CSN-mediated cullin deneddylation; Q92905; Purified CSN, SCF-Nedd8-OG deneddylation, fluorescence polarization; inhibition, % at 12.5 µM; hit rate 0.38% among 360,000;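 active means pattern-corrected inhibition above about 35%, with an unprinted fluorescence ratio check between 0.5 and 1.5, limit read from the data, passing the limit was not always enough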;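 further: 0% = enzyme with substrate and 100% = substrate without enzyme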
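assay system = purified human Csn5 enzyme expressed in HEK293T cells | amount = 0.24 nM enzyme | buffer or medium = Tris/NaCl/DTT buffer, pH 7.5 | reagent = 10 nM SCFSkp2-Nedd8OG | compound = one concentration, 12.5 µM, 0.25% DMSO | times = 90 min reaction at room temperature | signal = FP | read-out basis = % inhibition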
Exocytosis inh – blocks lytic granule exocytosis; TALL-104 LAMP-1 surface exposure, flow cytometry; cells stimulated with thapsigargin and PMA; inhibition, % at 10 µM; hit rate 0.66% among 360,000;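 active means inhibition above about 55%, limit read from the data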
Myeloid diff CP1 – promotes myeloid progenitor differentiation. ER-HoxA9 myeloid progenitors, GFP/Mac1 double-positive flow. hit rate 2% among 2,300. calls only. shares compounds with Myeloid diff MLP;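 active means share of green or green-and-red cells above 9 and 9% in run 1 or 4 and 3% in run 2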
GFP autofluor – flagged as fluorescent in myeloid differentiation counter-screen; shares compounds with Myeloid diff MLP; ER-HoxA9 myeloid progenitors, no estrogen, GFP autofluorescence flow cytometry; vehicle wells 0%, positive control 100%; fluorescence response, % (test concentration not listed); hit rate 7.4% among 2,300; AID 651707;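 active means over 5% cells positive for green fluorescent reporter, or over 2% positive for both it and APC stain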;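 further: range taken on the double positive population between DMSO and positive control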
An asterisk follows results filed as active; i = inactive; ? = inconclusive; · = not tested or not shown; + = active, no number. Rows were chosen to be rich in hits. Some 2.2% of all compounds tested hit in one or more screens of this group.

SMILES	Myeloid diff MLP	HNF4A DNA FP	CSN inh	Exocytosis inh	Myeloid diff CP1	GFP autofluor
c1ccc(Nc2cccc3ccccc23)cc1	i	-2	-4	10	i	0
O=C(NC(CO)C(=O)OCc1ccccc1)OCc1ccccc1 (centres undefined)	i	1	-2	-4	·	·
CCn1c2ccccc2c2cc(N=C3SC(CC(=O)Nc4ccccc4OC)C(=O)N3C)ccc21 (centres undefined)	+	0	5	8	i	0
CC1(C)CNC(=O)C=C(c2ccccc2)C1	+	-2	-3	3	i	0
CS(=O)(=O)N(CC(=O)NCCSCc1cccc(Cl)c1)c1ccc(F)cc1	i	-5	-4	33	·	·
O=C(CSc1nnc2scc(-c3ccccc3)n12)N1CCCc2ccccc21	i	4	2	-2	i	0
CC1CCc2sc(C(=O)NN=C3CCCC3)cc2C1 (centres undefined)	+	6	0	-5	i	0
N#Cc1nc(-c2cccs2)oc1NCc1ccco1	i	1	-4	-1	i	0
O=C(NCC(O)CO)c1csc(Nc2cccc3ccccc23)n1 (centres undefined)	·	0	2	-3	·	·
O=C(N/N=C/c1ccc([N+](=O)[O-])o1)c1cc2ccccc2o1	i	-4	16	1	i	0
CCOc1cc(C=C2C(=O)c3ccccc3C2=O)ccc1OCC(=O)Nc1ccc(C)cc1	+	-1	-2	-1	i	0
Nc1ncn([C@@H]2O[C@H](CO)[C@@H](O)[C@H]2O)c(=O)n1	i	1	-3	3	i	5.0*
CCNC(=S)N/N=C/c1sc(N2CCCCC2)nc1-c1cccs1	i	29	62	0	i	0
O=S(=O)(/C(=C/c1ccc(C(F)(F)F)cc1)c1nc2ccccc2[nH]1)c1ccccc1	?	0	7	31	·	·
Cc1cccc2cc(CN(Cc3cccs3)S(=O)(=O)c3ccc4c(c3)OCCO4)c(=O)[nH]c12	i	1	-16	5	i	0
CCCCN1C(=O)C(CC(=O)NCCc2ccccn2)CC(C(=O)N(C)C)=C1C (centres undefined)	i	2	-3	-5	i	18*
CCOc1ccc(NC(=O)CSc2ccc3nnc(-c4cccnc4)n3n2)cc1	i	2	2	0	·	·
CC(C)(C)OC(=O)N1CCCC1C(=O)O (centres undefined)	i	3	5	1	·	·
CC(C)(C)S(=O)N1Cc2cc(C(=O)NCc3ccc4c(c3)OCO4)nc(-c3cccc(-c4ccccc4)c3)c2[C@@H]1CCO (some centres undefined)	i	1	6	0	·	·
CN(CC(=O)Nc1ccc(Cl)c(C(F)(F)F)c1)C(=O)c1ccc2c(c1)NC(=O)CS2	i	9	2	5	·	·
COc1cc(OC)cc(-c2ncc3ccccn23)c1	i	-1	3	4	·	·
CCC1c2ccc(C)n2CCN1C(=O)Nc1ccccc1C(=O)OC (centres undefined)	i	1	-5	-1	·	·
CN1CCS/C1=C/C=C1/SC(=S)N(Cc2ccccc2)C1=O	+	146	76	3	i	23*
CCN(CC)CCNC(=O)c1cc2c(-c3ccc(Cl)cc3)nn(C)c2s1	+	2	0	11	i	0
c1ccc(CNc2nc(-c3cccs3)nc3ccccc23)nc1	i	-3	4	1	i	2
SMILES	Myeloid diff MLP	HNF4A DNA FP	CSN inh	Exocytosis inh	Myeloid diff CP1	GFP autofluor
CC(=O)Nc1cc2c3c(c1)CCN3C(=O)CC2	i	0	4	-4	·	·
CC(C)(C)C(=O)Nc1ccc(-c2cn3ccsc3n2)cc1	i	2	-4	-4	i	0
CCN(C(=O)COc1cc(=O)n(CC)c2ccccc12)c1cc(Cl)ccc1OC	i	2	-5	9	i	17*
COc1ccc2cc(-c3ccccc3F)ncc2c1	i	-2	0	-4	·	·
O=C(Nc1ccccc1)C(Cc1ccccc1)NC(=O)C12CC3CC(CC(C3)C1)C2 (centres undefined)	+	2	1	0	i	0
Cc1ccc2nc(SCC(=O)N3N=C(c4cccs4)CC3c3ccc(F)cc3)nc(=O)n2c1 (centres undefined)	i	4	3	0	·	·
O=C(N/N=C/c1ccncc1)c1ccccc1OCc1ccc(Br)cc1	i	0	3	83*	i	0
